Article PMC8561236 (Cell Reports Medicine, 2021)

Experiments:
[1] = test system: Ly6Chigh monocytes in EAU mice; assay: Experimental autoimmune uveitis; set-up: species or system B10.RIII mice; conditions: mouse, in vivo, 200 mg/kg
[2] = Pharmacokinetic study in rats; format: in vivo, Lewis rats; conditions: rat, EC2319 subcutaneous 500 nmol/kg; analyte = label
[3] = Pharmacokinetic study in dogs; format: in vivo, beagle dogs; conditions: dog
FRβ = conditions: cited from earlier work
RAW264.7 cells = conditions: same experimental condition; cited from earlier work
[4] = test system: CD172+ CD43− monocytes in anti-GBM rats; assay: Anti-GBM induced glomerulonephritis, blood monocyte analysis; format: in vivo, Wistar Kyoto rats; conditions: oral, 4.56 μmol/kg on day 0 or 575 nmol/kg on days 0 and 3, day 6 whole blood
In short: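 Male WKY rats on folate-deficient diet for 10 days, then IV anti-GBM serum (25 μL/100 g); diet continued. Dosing at 8 h (day 0) and day 3, ± 300-fold molar excess FA competitor; n = 3. Blood in 5 mM K2EDTA, analysed next day: RBC lysis of 100 μL blood, flow staining. CD172+CD43− monocytes expressed as percentage of total leukocytes.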

## CNC(=O)c1cc(Oc2ccc3nc(N[C@@H]4CCCC[C@H]4O)sc3c2)ccn1 [BLZ945]
[1]
  effect on classical (R1, Ly6Chigh CD43+) monocytes: reduced significantly to background levels

## Nc1nc(N)c2nc(CNc3ccc(C(=O)N[C@@H](CCC(=O)O)C(=O)O)cc3)cnc2n1 [AMT, Aminopterin]
[2]
  AUClast (% Total): 9.17%
[3]
  difference in AUClast between EC2319-derived AMT and the AMT adduct: 3- to 7 fold
[3]; both dosing routes (intravenous 1 mg/kg, subcutaneous 2.43 mg/kg), analyte = label
  share of total AUClast: 1.37%–2.99%
FRβ
  binding affinity toward FRβ: negligible

## Nc1nc(=O)c2nc(CNc3ccc(C(=O)N[C@@H](CCC(=O)O)C(=O)O)cc3)cnc2[nH]1 [FA, Folic acid]
RAW264.7 cells
  biological effect of FA alone: did not show an immediate biological effect

## CN(Cc1cnc2nc(N)nc(N)c2n1)c1ccc(C(=O)N[C@@H](CCC(=O)O)C(=O)O)cc1 [MTX, Methotrexate]
[4]
  effect on CD172+ CD43− monocytes: ineffective
